The test system of series [1] is DU-145. As to the kind of experiment: Antiproliferative activity against human DU145 cells assessed as inhibition of cell proliferation at 10 uM after 48 hrs by resazurin reduction test. Type of series: functional. To be noted: DU-145, 48 h.
The nature of series [2]: Antiproliferative activity against human Fibroblast assessed as inhibition of cell proliferation at 10 uM after 48 hrs by resazurin reduction test. Format: cell-based. To be noted: human fibroblasts. (In general: The colour change of resazurin is a common sign of viable cells or microbes.)
Series [3] relates to PA-1. Briefly: Antiproliferative activity against human PA1 cells assessed as inhibition of cell proliferation at 10 uM after 48 hrs by resazurin reduction test. Type of series: functional. The conditions noted are these: PA-1, 48 h. The method, boiled down: (§1)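 PA1 and PC3 screen: cells at 5×10^3/well adhered 16 h, then were treated 48 h continuously at 1 and 10 µM from a 20 mM DMSO stock. Growth inhibition was scored by resazurin reduction (25 µg/mL, 1 h, 37 °C; fluorescence ex 530/em 590 nm) relative to control wells after blank subtraction.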

For series [4], the target named is Serine/threonine-protein kinase pim-2 (Homo sapiens) (UniProt Q9P1W9). As to the kind of experiment: Inhibition of Pim2 assessed as residual enzyme activity at 1 uM.
Sequence of Serine/threonine-protein kinase pim-2 (Homo sapiens) (Q9P1W9 whole entry, looked up): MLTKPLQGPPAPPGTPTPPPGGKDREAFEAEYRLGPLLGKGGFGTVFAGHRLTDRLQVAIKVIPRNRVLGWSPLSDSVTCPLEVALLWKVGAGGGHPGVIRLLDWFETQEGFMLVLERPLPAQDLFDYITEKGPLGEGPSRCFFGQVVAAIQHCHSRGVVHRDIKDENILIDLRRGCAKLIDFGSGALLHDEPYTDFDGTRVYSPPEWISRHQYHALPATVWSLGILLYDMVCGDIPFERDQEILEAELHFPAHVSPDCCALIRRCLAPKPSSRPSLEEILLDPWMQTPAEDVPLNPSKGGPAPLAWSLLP
For series [5], the target named is Serine/threonine-protein kinase pim-3 (Homo sapiens) (UniProt Q86V86). Briefly: Inhibition of Pim3 assessed as residual enzyme activity at 1 uM.
Series [6] concerns the target Serine/threonine-protein kinase pim-1 (Homo sapiens) (UniProt P11309). As to the kind of experiment: Inhibition of Pim1 assessed as residual enzyme activity at 1 uM.
For series [7], the target named is Serine/threonine-protein kinase pim-2 (Homo sapiens) (UniProt Q9P1W9). Briefly: Inhibition of Pim2 assessed as residual enzyme activity at 10 uM.
The test system of series [8] is PC-3. As to the kind of experiment: Antiproliferative activity against human PC3 cells assessed as inhibition of cell proliferation at 10 uM after 48 hrs by resazurin reduction test. Format: functional. To be noted: PC-3, 48 h. Put shortly: as §1
Series [9] has as its target Serine/threonine-protein kinase pim-1 (Homo sapiens) (UniProt P11309). As to the kind of experiment: Inhibition of Pim1 assessed as residual enzyme activity at 10 uM.
The target of series [10] is Serine/threonine-protein kinase pim-3 (Homo sapiens) (UniProt Q86V86). Briefly: Inhibition of Pim3 assessed as residual enzyme activity at 10 uM.
Series [11] concerns PA-1. Briefly: Antiproliferative activity against human PA1 cells after 48 hrs by resazurin reduction test. Type of series: functional, cell-based. To be noted: PA-1, 48 h. Put shortly:
(§2)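 Cells grown as monolayers in MEM with Earle's salts, 10% FCS, pyruvate, non-essential amino acids and gentamicin at 37 °C, 5% CO2. 5×10^3 cells/well adhered 16 h, then had 48 h continuous exposure to drug from a 20 mM DMSO stock. Resazurin (25 µg/mL, 1 h, 37 °C) was read by fluorescence (ex 530/em 590 nm). IC50 came from blank-corrected survival % vs control wells.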

Series [12] has as its system DU-145. Briefly: Antiproliferative activity against human DU145 cells after 48 hrs by resazurin reduction test. Type of series: functional, cell-based. The conditions noted are these: DU-145, 48 h. The method, boiled down:
as §2

A short description of series [13]: Antiproliferative activity against human Fibroblast after 48 hrs by resazurin reduction test. Format: cell-based. Put shortly:
as §2

The test system of series [14] is PC-3. As to the kind of experiment: Antiproliferative activity against human PC3 cells after 48 hrs by resazurin reduction test. Format: functional, cell-based. To be noted: PC-3, 48 h. Put shortly: as §2

Structures are written as SMILES. The source made the active and inactive calls. The calls are words filed in the database; no cut-off is given here. Bounds are passed on as bounds.

Sequence of Serine/threonine-protein kinase pim-1 (Homo sapiens) (P11309 whole entry, looked up): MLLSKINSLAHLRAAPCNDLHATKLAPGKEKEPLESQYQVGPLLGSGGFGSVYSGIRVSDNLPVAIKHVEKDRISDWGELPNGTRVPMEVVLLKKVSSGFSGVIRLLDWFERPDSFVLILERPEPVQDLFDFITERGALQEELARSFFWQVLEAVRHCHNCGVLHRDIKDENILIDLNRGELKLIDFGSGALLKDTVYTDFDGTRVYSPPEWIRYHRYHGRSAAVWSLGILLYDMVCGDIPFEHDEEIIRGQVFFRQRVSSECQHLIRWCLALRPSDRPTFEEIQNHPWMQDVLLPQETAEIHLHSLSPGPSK

On to `CC1(C)[C@@H]2CC[C@@]1(C)c1nc3cc4cn[nH]c4cc3nc12`, for which the inhibition at 10 µM with DU-145 [1], in the series on PA-1 [3] and in the series with PC-3 [8] was less than 50% throughout. Further, the inhibition (in general, the change of the read-out against control, counted positive when it falls) at 48 h, 10 µM in series [2] is less than 50%. Moreover, the Activity was 82% in series [4]; 95% in series [5]; 88% in series [6]; 76% in [7]; 45% in [9]; 37% in series [10].
Regarding `c1n[nH]c2cc3nc4c(nc3cc12)CCC4`, the inhibition at 10 µM in the series on DU-145 [1], in the series with PA-1 [3] and in the series on PC-3 [8] was less than 50% in each case. Moreover, the inhibition at 48 h, 10 µM in [2] is less than 50%. In addition, the result in [4] and in [7] was inactive. Moreover, the Activity in series [5] is 81%; in [6], 95%; in [9], 66.6%; in series [10] it was 46.4%.
`c1n[nH]c2cc3nc4c(nc3cc12)CCCC4`: the result in [4] and in series [7] was inactive. Moreover, the Activity in series [5] stood at 58%; in series [6] it was 90%; in series [9] it was 55.1%; in series [10], 19.7%. Also, the IC50 (in general, the concentration that gives 50% inhibition) in the series with PA-1 [11] was 16 µM; in the series with DU-145 [12], more than 50 µM; in series [13], more than 50 µM; in the series on PC-3 [14], more than 50 µM.
Consider `CC1Cc2nc3cc4[nH]ncc4cc3nc2C1C` (racemic), for which the outcome in [4] and in series [7] was inactive. Moreover, the Activity in series [5] turned out to be 72%; in [6], 88.5%; in series [9] it was 59%; in series [10] it was 44%. The half-inhibitory concentration (IC50) in the series on PA-1 [11] is 6.1 µM; in the series with DU-145 [12] it was more than 50 µM; in series [13] it was more than 50 µM; in the series with PC-3 [14], more than 50 µM.
As to `c1ccc(C2Cc3nc4cc5cn[nH]c5cc4nc3C2)cc1` (racemic), the result in series [4], in series [6] and in series [7] was inactive. For the same molecule, the Activity was determined as 95% in [5], 83% in [9] and 79% in series [10]. For the same molecule, the half-maximal inhibitory concentration (IC50) is 4.1 µM in the series on PA-1 [11], 35 µM in the series with DU-145 [12], more than 50 µM in [13] and more than 50 µM in the series with PC-3 [14].
As for `Nc1cc2cn[nH]c2cc1N`, the inhibition at 10 µM in the series on DU-145 [1], with PA-1 [3] and with PC-3 [8] was less than 50% in each case. In addition, the inhibition at 48 h, 10 µM in series [2] is less than 50%. Besides, the outcome in series [4] and in [7] was inactive. Besides, the Activity in [5] was 69%; in series [6], 95%; in series [9] it was 59%; in series [10] it was 32%.
Turning to `CC1Cc2nc3cc4cn[nH]c4cc3nc2C1C` (racemic), the outcome in series [4], in series [6] and in series [7] was inactive. For the same molecule, the Activity in [5] was found to be 73%; in [9], 69%; in series [10] it was 33%. The IC50 with PA-1 [11] is 4.7 µM; in the series with DU-145 [12] it was more than 50 µM; in [13] it was more than 50 µM; with PC-3 [14] it was more than 50 µM.
Turning to `CC1(C)[C@H]2CC[C@]1(C)c1nc3cc4[nH]ncc4cc3nc12`, the inhibition at 10 µM in the series on DU-145 [1], with PA-1 [3] and in the series on PC-3 [8] was less than 50% each time. For the same molecule, in [2], the inhibition at 48 h, 10 µM was less than 50%. Further, in series [4], the result was inactive. Further, the Activity in [5] came to 83%; in series [6] it was 96%; in [7], 78%; in series [9] it was 71%; in series [10] it was 43%.
`CCc1nc2cc3cn[nH]c3cc2nc1CC`: the result in [4] and in series [7] was inactive. In addition, the Activity turned out to be 84% in series [5], 89% in [6], 49% in series [9] and 31% in series [10]. Further, the IC50 with PA-1 [11] was 6.5 µM; in the series with DU-145 [12], more than 50 µM; in series [13] it was more than 50 µM; in the series with PC-3 [14], more than 50 µM.

Source of the values: ChEMBL document CHEMBL1275327, “Synthesis and biological activities of pyrazolo[3,4-g]quinoxaline derivatives” (Eur J Med Chem, 2010).
